Hits are enriched below; roughly 1.6% of the tested compounds scored in any of these assays.
FLuc stim CS = FLuc activators, initial screening, artefact control for FLuc-dependent activation tests, biochemical, ATPlite luminescence | 200,000 tested, under 10 active | activation factor at 10 µM | AID 1027, 2008 | ATPlite luciferase biochemical, 10 min; 0 = ATP-free wells, 1 = DMSO control;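 active means luciferase activation factor, scaled between plate controls, of at least 2 with compound at 10 µM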
Target sequence (P08659 whole entry, looked up): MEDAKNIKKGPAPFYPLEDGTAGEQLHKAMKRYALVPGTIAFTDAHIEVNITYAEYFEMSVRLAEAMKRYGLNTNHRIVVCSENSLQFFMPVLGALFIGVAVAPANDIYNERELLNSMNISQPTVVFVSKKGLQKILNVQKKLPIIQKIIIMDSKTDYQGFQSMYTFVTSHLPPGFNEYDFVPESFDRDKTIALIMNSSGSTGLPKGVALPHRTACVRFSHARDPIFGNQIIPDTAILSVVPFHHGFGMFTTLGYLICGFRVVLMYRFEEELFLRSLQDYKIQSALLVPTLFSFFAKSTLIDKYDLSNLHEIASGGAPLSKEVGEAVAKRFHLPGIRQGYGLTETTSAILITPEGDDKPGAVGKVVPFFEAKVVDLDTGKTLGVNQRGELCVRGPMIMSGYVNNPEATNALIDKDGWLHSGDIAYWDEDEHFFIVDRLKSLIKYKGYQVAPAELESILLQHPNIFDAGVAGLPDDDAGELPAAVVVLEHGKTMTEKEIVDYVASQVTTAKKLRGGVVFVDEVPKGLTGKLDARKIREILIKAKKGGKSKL
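test system = cell-free luciferase reagent | medium = PBS as buffer for the ATP substrate | dosing = test compounds dosed from 2 mM stocks in 100% DMSO | incubation = 10 min at ambient temperature | detection = luminescence measurement of luciferase light output | benchmarks = low control with PBS replacing ATP, high control enzyme plus ATP without compound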
FLuc inhib CS = firefly luciferase enzyme inhibitors, primary screen, artefact control for luciferase-based inhibitor screens, biochemical, luminescence, ATPLite; Luciferin 4-monooxygenase (Photinus pyralis), P08659; 10 min; hit rate 1.5% among 200,000; inhibition, % at 10 µM; AID 1006, 2008;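 active means inhibition above about 50% when tested at 10 µM, limit read from the data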
C8 TRAIL sens = viability loss with TRAIL in NB7+C8 cells, primary screen, TRAIL sensitizer project, cell-based, ATPlite luminescence. inhibition (viability loss, TRAIL sensitization), % at 10 µM. hit rate 1% among 360,000;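 active means compounds causing at least 50% loss of cell viability in the single-dose screen, relative to plate controls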
PPC-1+TRAIL kill = compounds killing PPC-1 cancer cells with TRAIL present, primary screen, TRAIL potentiator project, ATPLite luminescence, uHTS | PPC-1 cells + TRAIL, ATPLite viability luminescence | cell killing (% activity), % at 4 µM or 5 µM | hit rate 0.41% among 220,000 | AID 1443, 2008;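 active means cell killing above 50% in the first pass at 4 µM, then a duplicate retest at 5 µM averaging 50% or more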;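 further: plate controls were cells with TRAIL plus DMSO for no effect and medium-only wells lacking cells for full effect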
* marks the source's active call; other numbers are inactive results.

`COC(=O)c1cccc(NC(=O)/C=C/c2ccc([N+](=O)[O-])cc2)c1` gave FLuc stim CS 0.8, FLuc inhib CS 22, C8 TRAIL sens 71* and PPC-1+TRAIL kill 10.
For Fc1ccc2nc(N3CCOCC3)sc2c1 the results were FLuc stim CS 0.9, FLuc inhib CS 7, C8 TRAIL sens 3 and PPC-1+TRAIL kill -3.
For COc1ccc(OC)c(NC(=O)COC(=O)C2CCCCC2)c1 the results were C8 TRAIL sens 17.
`COc1ccc(CCNC(=O)CCC(=O)n2ncc3ccc(Cl)cc32)cc1OC` gave C8 TRAIL sens 10.
Cc1ccc(/C(N)=N/OC(=O)c2ccc3ccccc3c2)cc1 was read as C8 TRAIL sens 90*.
`CCOC(=O)c1c(C)oc(=O)c(CC)c1O` gave C8 TRAIL sens 0.
For COC(=O)C1=C(C)N(Cc2ccccc2)C(=NCCc2c[nH]c3ccccc23)N[C@H]1c1cccc(C(F)(F)F)c1 the results were C8 TRAIL sens 52*.
`Cc1ccsc1/C=C/c1ccc2ccccc2n1` gave FLuc stim CS 0.6, FLuc inhib CS 39, C8 TRAIL sens 56* and PPC-1+TRAIL kill 27.
Screening COc1ccc(C(=O)N/N=C/c2cccc3cccnc23)cc1 returned FLuc stim CS 0.4, FLuc inhib CS 59*, C8 TRAIL sens 13 and PPC-1+TRAIL kill 32.
COc1ccccc1C/C(N)=N/OC(=O)c1ccc2c(c1)OCO2 was read as FLuc stim CS 1, FLuc inhib CS 4, C8 TRAIL sens 2 and PPC-1+TRAIL kill 16.
O=C(N/N=C/c1ccc(Br)cc1)c1ccc(Br)o1 was read as FLuc stim CS 0.4, FLuc inhib CS 58*, C8 TRAIL sens 33 and PPC-1+TRAIL kill 16.
`Cc1ccoc1C(=O)Nc1ccc(CC(=O)O)cc1` gave FLuc stim CS 0.4, FLuc inhib CS 57*, C8 TRAIL sens 29 and PPC-1+TRAIL kill 38.
CCN(CC)S(=O)(=O)c1ccc(NC(=O)COC(=O)c2ccc(NC(=O)CC#N)cc2)cc1 was read as FLuc stim CS 1, FLuc inhib CS 0, C8 TRAIL sens 4 and PPC-1+TRAIL kill 21.
Screening Cc1ccc2c(c1)c1ccc3c(c1n2C)C(=O)C=CC3=O returned C8 TRAIL sens 58* and PPC-1+TRAIL kill 20.
COc1ccc(NC(=O)Nc2cccs2)cc1Cl was read as FLuc stim CS 0.4, FLuc inhib CS 58*, C8 TRAIL sens 21 and PPC-1+TRAIL kill -3.
O=C(/C=C/c1ccccc1)N1CCC(N2CCC(C(=O)N3CCOCC3)CC2)CC1 was read as FLuc stim CS 1.1, FLuc inhib CS -7, C8 TRAIL sens -2 and PPC-1+TRAIL kill -13.
Screening CCOc1cc(/C=N\NC(=O)CC(=O)NCCc2ccccc2)ccc1O returned FLuc stim CS 1.1, FLuc inhib CS -6, C8 TRAIL sens 3 and PPC-1+TRAIL kill 8.
`O=C1Nc2ccccc2N=C(c2ccc3c(c2)OCO3)C1N(C(=O)c1ccc2ccccc2c1)C1CC1` (centres undefined) gave C8 TRAIL sens 18.
`COc1ccc(-n2c(C(C)(C)C)csc2=Nc2c(C)n(C)n(-c3ccccc3)c2=O)cc1` gave FLuc stim CS 1, FLuc inhib CS -4, C8 TRAIL sens 8 and PPC-1+TRAIL kill 8.
For CC(C)(C)OC(=O)NCc1ccc(NC(=O)c2nc[nH]c2C(=O)NCCCNC(=O)c2[nH]cnc2C(=O)Nc2ccc(CNC(=O)OC(C)(C)C)cc2)cc1 the results were C8 TRAIL sens 83*.
Screening C=CCOc1ccccc1CN(C(=O)CCl)c1ccc2c(c1)OCO2 returned C8 TRAIL sens 96*.
For COc1ccc(N2CCN(C3CCCN(C(=O)C4=C(C)OCCO4)C3)CC2)cc1 (centres undefined) the results were C8 TRAIL sens 4.
For CCCN(CC(=O)NC(=O)NCc1ccccc1)CC(=O)Nc1ccc(F)c(F)c1F the results were C8 TRAIL sens -17.
Screening Cn1c(=O)c2c(nc(SCCN3CCOCC3)n2C)n(C)c1=O returned C8 TRAIL sens -13.
`CC(C)Cc1cc(C(=O)Nc2ccc(Br)cc2)no1` gave C8 TRAIL sens 6 and PPC-1+TRAIL kill 14.
O=C(Nc1ccc(N2CCCCC2)cc1)c1ccc([N+](=O)[O-])o1 was read as C8 TRAIL sens 31.
For O=C(N/N=C/c1ccc([N+](=O)[O-])o1)c1cc(-c2ccc(-c3ccccc3)cc2)nc2ccccc12 the results were FLuc stim CS 0.1, FLuc inhib CS 93*, C8 TRAIL sens 87* and PPC-1+TRAIL kill 80*.
For COc1cc(CCC(=O)NCc2ccc3c(c2)OCO3)cc(OC)c1OC the results were C8 TRAIL sens 7.
O=C(CSc1nc(CCC2CCCC2)nc2ccccc12)NCc1ccc2c(c1)OCO2 was read as FLuc stim CS 1.1, FLuc inhib CS -8, C8 TRAIL sens 2 and PPC-1+TRAIL kill 20.
Cc1cc(C(=O)Nc2nc3c(s2)CCCC3)cs1 was read as FLuc stim CS 0.3, FLuc inhib CS 70*, C8 TRAIL sens 58* and PPC-1+TRAIL kill -5.
For Cc1ccc(C)c(C(=O)CN2C(=O)c3ccccc3S2(=O)=O)c1 the results were FLuc stim CS 1, FLuc inhib CS -2, C8 TRAIL sens 23 and PPC-1+TRAIL kill 10.
For CC(C)Cn1c(/C=C/c2ccccc2)nc2ccccc21 the results were FLuc stim CS 0.4, FLuc inhib CS 58*, C8 TRAIL sens 46 and PPC-1+TRAIL kill 4.
For Cc1cc(C)cc(NCCC#N)c1 the results were FLuc stim CS 1.1, FLuc inhib CS -5, C8 TRAIL sens 0 and PPC-1+TRAIL kill -5.
For O=C(N/N=C/c1cc(Br)ccc1O)c1ccccc1Cl the results were FLuc stim CS 0.9, FLuc inhib CS 8, C8 TRAIL sens 56* and PPC-1+TRAIL kill 43.
CON(C)C(=O)CC1(CN(Cc2ccccc2)C(=O)OC(C)(C)C)CCCCC1 was read as C8 TRAIL sens 4.
Clc1ccccc1-c1nnc(-c2cccs2)o1 was read as FLuc stim CS 0.4, FLuc inhib CS 57*, C8 TRAIL sens 31 and PPC-1+TRAIL kill 28.
For CC1=C(C(=O)Nc2ccc(CC(=O)NCc3ccccc3C)cc2)SCCO1 the results were C8 TRAIL sens 39.
Cc1ccc(C(=O)N/N=C/c2ccc3c(c2)OCO3)o1 was read as FLuc stim CS 0.3, FLuc inhib CS 69*, C8 TRAIL sens 36 and PPC-1+TRAIL kill 15.
`CC1=C(C(=O)N(C)C)CC(CC(=O)NCCN2CCOCC2)C(=O)N1CCCN1CCCC1=O` (centres undefined) gave C8 TRAIL sens 55*.
For Cc1ccc(NC(=O)CSCC(=O)Nc2ccccc2N2CCCC2)cc1 the results were C8 TRAIL sens -5.
Screening CN(C(=O)c1cccc(COc2ccc(Cl)cc2Cl)c1)c1ccccc1 returned FLuc stim CS 1.1, FLuc inhib CS -5, C8 TRAIL sens 11 and PPC-1+TRAIL kill 10.
